FAS TE block – blocks the thioesterase domain of human fatty acid synthase | AID 602261 | recombinant FAS-TE, OMFH fluorogenic substrate, fluorescence endpoint | inhibition, % at 15 µM | 360,000 compounds, 0.67% hits | P49327;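 active = compounds whose normalised, plate-corrected inhibition of enzyme fluorescence in the single-dose primary screen is 50% or more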;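 note: 0% = DMSO with enzyme and 100% = substrate without enzyme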
Arr AP2 block – human beta-arrestin and AP2 interaction inhibition | inhibition, % at 10 µM | FITC-arrestin peptide / GST-AP2 beads, flow cytometry; AP2 beta2 appendage carries R879A mutation | 340,000 compounds, 0.31% hits;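 active = inhibition above a set limit, near 3 SD of compounds lacking own fluorescence, cut at about 54% in these data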;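 note: plate controls were DMSO wells for no effect and 5 µM unlabelled arrestin peptide for full effect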
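System: GST-tagged AP2 beta2-adaptin appendage (R879A) on 4 µm glutathione beads / Reagent: FITC-arrestin peptide, 50 nM / Detection: HyperCyt-sampled flow cytometry, FL1 channel, ex 488/em 535 nm / Timing: 12 min plus 1 h, RT / Buffer or medium: PBS plus Tween 20 (0.05%) and BSA (0.1%)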
CendR NRP1 mod – alters CendR peptide binding to human NRP-1. FAM-RPARPAR peptide binding to NRP-1, fluorescence polarization. inhibition, % at 25 µM. 360,000 compounds, 0.85% hits;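 active = inhibition or corrected inhibition above about 18%, plus a signal ratio from 0.5 to 1.5, limit read from the data, passing the limit was not always enough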
Target sequence (O14786 whole entry, looked up): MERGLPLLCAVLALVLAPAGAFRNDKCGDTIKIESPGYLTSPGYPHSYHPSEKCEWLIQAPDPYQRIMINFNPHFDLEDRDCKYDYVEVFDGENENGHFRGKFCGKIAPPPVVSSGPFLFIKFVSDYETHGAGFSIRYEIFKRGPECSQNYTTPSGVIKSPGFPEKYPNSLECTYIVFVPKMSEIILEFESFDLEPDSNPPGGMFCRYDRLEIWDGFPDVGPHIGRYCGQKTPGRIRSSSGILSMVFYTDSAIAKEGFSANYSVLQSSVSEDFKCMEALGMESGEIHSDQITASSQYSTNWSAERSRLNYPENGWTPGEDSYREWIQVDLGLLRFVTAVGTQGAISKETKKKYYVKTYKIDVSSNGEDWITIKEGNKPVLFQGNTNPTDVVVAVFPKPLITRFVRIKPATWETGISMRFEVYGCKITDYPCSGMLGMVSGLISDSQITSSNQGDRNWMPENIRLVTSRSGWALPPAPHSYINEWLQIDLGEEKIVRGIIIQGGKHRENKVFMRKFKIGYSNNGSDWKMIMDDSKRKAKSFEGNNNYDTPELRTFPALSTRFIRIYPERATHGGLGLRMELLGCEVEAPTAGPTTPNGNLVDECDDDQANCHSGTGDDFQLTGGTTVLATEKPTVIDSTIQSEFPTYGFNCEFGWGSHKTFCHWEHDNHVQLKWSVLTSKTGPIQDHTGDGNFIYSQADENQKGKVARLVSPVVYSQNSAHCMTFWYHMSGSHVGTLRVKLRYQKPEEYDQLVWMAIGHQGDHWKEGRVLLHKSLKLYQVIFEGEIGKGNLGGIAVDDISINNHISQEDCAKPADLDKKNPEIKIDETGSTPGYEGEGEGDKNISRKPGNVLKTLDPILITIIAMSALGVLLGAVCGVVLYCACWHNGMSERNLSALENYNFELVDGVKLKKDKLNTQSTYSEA
ADAM10 inh – ADAM10 inhibition, QFRET primary screen | 370,000 compounds, 0.62% hits | O14672 | AID 720582 | recombinant ADAM10, EDANS/DABCYL FRET peptide cleavage, 3 h | inhibition, % at 7 µM;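 active = inhibition above a per-campaign cutoff equal to the mean of compounds falling between control-based bounds plus 3 SD, cut at about 20% in these data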;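 note: 0% = DMSO wells while the 100% control is not disclosed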
CaV13 ICDI inh – Disruptors of the CACNA1D IQ motif to Ca2+-dependent inactivation inhibitor domain association, primary screening, Förster resonance energy transfer in intact living …; HEK cells, CFP/YFP FRET ICDI-IQ, plate reader, 10 min; percent FRET-ratio fall versus neutral wells; inhibition, % at 12.3 µM; 340,000 compounds, 0.098% hits;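 active = mean replicate inhibition of at least 30% and at least 1% of replicates passing that level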;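 note: 0% = median of the neutral control wells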
ADAM17 inh – inhibitors of human ADAM17. P78536. recombinant ADAM17, EDANS/DABCYL FRET peptide cleavage. inhibition, % at 6.95 µM. 370,000 compounds, 0.83% hits;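 active = inhibition above the mean of compounds lying between control limits plus 3 SD, set per campaign, cut at about 8.5% in these data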;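 note: 0% = DMSO-only wells as the low control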
Arr AP2 CP1 – blocks beta-arrestin peptide binding to human AP2 | 1,300 compounds, 2% hits | GST-AP2 beads, FITC arrestin peptide binding, flow cytometry; GST-fused beta2-adaptin appendage, R879A mutant | AID 504908 | shares compounds with Arr AP2 block | inhibition, % at 10 µM;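 active = inhibition above a set limit, roughly 3 SD of non-fluorescent compound noise, cut at about 38% in these data; inactive = inhibition at or below that limit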;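 note: loss of bead fluorescence from 50 nM FITC arrestin peptide bound to appendage; 0% = negative control wells and 100% = excess unlabelled arrestin peptide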
GST-FITC bead – GST-GSH bead binding interference, counter-screen. shares compounds with Arr AP2 block. GST-fluorescein binding to GSH beads, fluorescence. inhibition, % at 10 µM. 1,300 compounds, 2% hits. AID 588338;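 active = inhibition above 50%, about 3 SD of the inhibition seen with non-fluorescent compounds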;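 note: fluorescein maleimide labelled GST captured on 4 micron glutathione beads; higher means more loss of bead fluorescence from quenching or blocked binding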
Starred values were filed as active, the others as inactive; i = inactive; . = no result given. Shown are actives, neighbours in structure and some others; about 2.9% of the full set was active somewhere.

SMILES	FAS TE block	Arr AP2 block	CendR NRP1 mod	ADAM10 inh	CaV13 ICDI inh	ADAM17 inh	Arr AP2 CP1	GST-FITC bead
Cc1cc(NC(=O)c2ccc(NS(=O)(=O)c3ccccc3)cc2)no1	.	.	.	2	.	1	.	.
C[C@H](CO)N1C[C@H](C)[C@@H](CN(C)C(=O)Nc2ccc3c(c2)OCO3)Oc2ccc(NC(=O)Cc3ccccc3)cc2C1=O	-5	-6	6	-5	-12	-3	.	.
O=C1/C(=C\c2ccc(-c3ccccc3Cl)o2)SC(=S)N1CC1CCCO1 (stereo not given)	-17	73*	-63	-9	-5	-3	42*	27
C[C@H](CCCCC1(C)OCCO1)CCC(=O)N(c1ccccc1)c1ccccc1	.	.	.	4	.	1	.	.
COc1ccccc1NS(=O)(=O)c1cccc(C(=O)NCC2(N(C)C)CCCCC2)c1	-9	3	-1	-8	-2	-3	-1	-15
FC(F)(F)c1cc(CNC2CCC23CCCCC3)ccc1Cl (stereo not given)	.	.	.	2	.	-1	.	.
O=C(NC1CC2CCCC(C1)N2C(=S)NCCc1ccccc1)C1CC1 (stereo not given)	0	56*	6	-11	-11	-5	-2	-3
CCOc1ccc(S(=O)(=O)Nc2ccn(C)n2)cc1	-3	77*	8	-11	-6	-3	-16	1
c1ccc2c(c1)nc(NCC1CCCO1)c1nnnn12 (stereo not given)	-9	-4	-2	-279	-5	-70	.	.
COc1ccc(C2=CCC3CCCCN3C2)cc1OC (stereo not given)	0	4	-2	0	-12	-3	.	.
CCSCc1nnc(SCC(=O)Nc2cccc(SC)c2)n1C	-8	99*	-11	-6	.	-2	9	-3
COCCCN1C(=O)C(CC(=O)NCc2cccs2)CC(C(=O)N(C)C)=C1C (stereo not given)	-6	.	4	13	-10	2	.	.
COc1ccc(C/C(C)=N/NC(=S)Nc2ccccc2)cc1	-18	21	9	-5	-5	-1	.	.
O=C(c1cccc(S(=O)(=O)N2CCCC2)c1)N1CCCc2ccccc21	0	1	-2	3	-7	4	.	.
CN(c1ccc(F)cc1)S(=O)(=O)c1ccc(Cl)c(C(=O)NCC2(N3CCOCC3)CCCCC2)c1	16	-3	-2	-4	-2	-1	-13	-6
CCCCn1nnnc1C(c1ccccc1)N1CCN(c2cccc(C(F)(F)F)n2)CC1 (stereo not given)	26	.	-3	9	-5	7	.	.
CCCCSC(=S)N(C)C1CCS(=O)(=O)C1 (stereo not given)	-4	98*	1	3	-5	0	-10	2
COCCCNC(=O)CNC(=O)c1nn(-c2ccc(OC)cc2OC)c(=O)c2ccccc12	-7	11	-11	-2	-20	4	.	.
COc1ccc(/C=C2\SC(=S)N(CCCC(=O)Nc3cc(C)on3)C2=O)cc1OC	-13	76*	-96	5	-4	-3	-4	5
O=C(Nc1nc2ncccn2c1-c1ccc(C(F)(F)F)cc1)C1CC1	.	.	.	i	.	-243	.	.
COc1ccc(OC)c(CN(CC(C)C)S(=O)(=O)c2ccccc2Br)c1	.	.	.	11	-4	3	.	.
Cc1ccc(CN(C)C(=O)COC(=O)CSc2cc(C)c3ccccc3n2)cc1	10	6	4	-13	-2	0	.	.
COC(=O)Cn1c(=NC(=O)c2cc(-c3cccs3)nc3ccccc23)sc2cc(S(N)(=O)=O)ccc21	20	63*	-25	-357	-4	-151	0	-6
COc1ccc(NC(=O)CSCC(=O)Nc2ccc(S(=O)(=O)N3CCCCC3)cc2)cc1	-1	57*	3	6	-2	2	-12	-8

Assay outcomes: PubChem, several laboratories
